# Experimental data as given in PubChem BioAssay AID651775 (Broad Institute, 2012).
# System: SK-MEL-5 TRPM1 promoter luciferase, 24 h
# Experiment: MITF transcriptional reporter enhancement – cell-based, SK-MEL-5, luciferase, dry powder, dose response (AID 651775)
# Method in brief: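 System: SK-MEL-5 TRPM1-promoter luciferase reporter line / Quantity: 2000 cells per well / Medium: phenol red-free DMEM plus 10% heat-inactivated FBS / Schedule: 24 h compound exposure at 37 °C / Measured by: SteadyGlo luciferase luminescence after 5 min room-temperature incubation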
row,SMILES,AC40
1,Cc1cc2ncc(-c3ccc(Cl)cc3)c(N)n2n1,1770 nM
2,CC(=O)Nc1nnc(COc2ccc(Cl)cc2)s1,589 nM
3,COc1cc(/C=N/O)ccc1OCc1ccccc1Cl,180 nM
4,Cc1ccc(NC(=O)c2ccc3ccccc3n2)cc1S(=O)(=O)N(C)C,462 nM
5,c1ccc(-c2ccc(-c3cnc4n3CCCCC4)cc2)cc1,2290 nM
6,COc1ccc(NC(=O)c2ccc3[nH]c(C)c(C)c3c2)cc1,1930 nM
7,COc1cccc(NC(=O)C(=O)NCCC2CCCCN2S(=O)(=O)c2cccs2)c1 (stereo not drawn),2070 nM
8,c1ccc(CSc2ccc(-c3ccc4c(c3)OCO4)nn2)cc1,974 nM
9,c1ccc2c(Nc3nnc(-c4ccncc4)s3)cccc2c1,1130 nM
10,O=C(Oc1ccc2ccccc2c1Cl)N1CCCCCC1,113 nM
11,CC(C)(C)C(=O)N1CCN(c2nc3ccccc3s2)CC1,912 nM
12,COC(=O)C(C)N1C(=O)S/C(=C/c2cc(C)n(C(C)C)c2C)C1=O (stereo not drawn),541 nM
13,C/C(=N\OCc1ccc(C#N)cc1)c1ccc(S(=O)(=O)N(C)C)cc1,7800 nM
14,CCN(CC)c1ccc(Nc2nc(-c3cccnc3)cs2)cc1,515 nM
15,CSc1nc2ccc(NC(=O)c3cccs3)cc2s1,465 nM
16,Cc1ccc(C(=O)Nc2cccc(O)c2)cc1S(=O)(=O)N1CCCCCC1,1010 nM
17,COc1ccc(C(=O)NCCn2ccc3ccccc32)cc1,531 nM
18,Cc1nn2c(-c3ccccc3)ccnc2c1-c1ccccc1,824 nM
19,Fc1ccccc1COc1ccc(C(=S)N2CCCC2)cc1,1320 nM
20,C=CCNc1nc(-c2ccc(Cl)cc2)cs1,219 nM
21,O=C(NCCc1cccs1)c1ccc(Cl)c(Cl)c1,615 nM
22,CCCN(CCC)c1ncnc2c1cnn2-c1ccc(OC)cc1,39 nM
23,O=C(Nc1cccc(F)c1)NC1CCCCCCC1,984 nM
